Screening data as filed in PubChem BioAssay.
Hits are enriched below; roughly 1.8% of the tested compounds scored in any of these assays.
PLK1 inh: PLK1 (human) kinase inhibition; P53350; hit rate 0.53% among 97,000; inhibition, % at 10 µM; recombinant PLK1 kinase, TR-FRET peptide phosphorylation;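 active means inhibition of 50% or more in the single-concentration screen; inactive means inhibition below 50%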;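 further: 0% = DMSO max control and 100% = H-89 dihydrochloride min control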
HIV Rev-RRE inh: disrupts HIV-1 Rev binding to RRE RNA; P05866; Rev peptide-RRE RNA binding, FRET; inhibition, % at 8 µM; hit rate 0.79% among 97,000; AID 704;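 active means inhibition above the screen-wide mean plus 3 SD, cut at about 35% in these data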;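 further: 0% = median DMSO wells and 100% = median Neomycin B control wells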
Target sequence (P05866 whole entry, looked up): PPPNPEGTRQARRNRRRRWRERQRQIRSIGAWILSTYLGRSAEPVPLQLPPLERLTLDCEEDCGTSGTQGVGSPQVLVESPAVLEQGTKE
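Test system: labelled RRE RNA duplex and labelled Rev peptide. Times: 5 min compound–RNA preincubation, then 15 min with peptide, 25 °C. Doses: single-dose 8 µM. Measured by: FRET, excitation 480 nm, emission 540 nm donor and 671 nm acceptor. Measure: % inhibition of FRET ratio versus controls.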
EphB4 antag: antagonists of human EphB4-ephrin-B2 interaction; inhibition, % at 7 µM; AID 720; P54760; hit rate 0.15% among 97,000; EphB4 LBD / TNYL-RAW-Alexa532 peptide, fluorescence polarization;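 active means inhibition above the screen-wide mean inhibition plus 3 SD, cut at about 15% in these data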;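 further: 0% = DMSO wells and 100% = excess unlabeled TNYL-RAW peptide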
PLK1 PBD inh: blocks phosphopeptide binding to human Plk1 polo box domain | Plk1 PBD phosphopeptide binding, fluorescence polarization | inhibition, %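 (tested at about 20 µM)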 | hit rate 0.13% among 97,000 | AID 693; in the data active means inhibition above about 34%, passing the limit was not always enough
LYP act: LYP (human) phosphatase activation | Q9Y2R2 | activation, % at 2 µM | hit rate 0.11% among 96,000 | AID 697 | recombinant LYP, DiFMUP fluorescence; 0 = plate median, 100 = signal doubled;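 active means activation at 2 µM above a set limit, the mean plus 5 SD, cut at about 37% in these data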
PTPN22 inh 2: blocks human PTPN22 phosphatase activity | Q9Y2R2 | recombinant LYP catalytic domain, DiFMUP fluorescence | inhibition, % at 2 µM | hit rate 0.21% among 96,000 | AID 640;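 active means inhibition at 2 µM at or above a set limit, the screen mean plus 3 SD, cut at about 24% in these data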;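 further: 0% = DMSO with enzyme and 100% = enzyme fully blocked by orthovanadate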
Active calls of the source: *; x = not tested or not shown; [ ] = remark or other dose.

SMILES	PLK1 inh	HIV Rev-RRE inh	EphB4 antag	PLK1 PBD inh	LYP act	PTPN22 inh 2
CC1CCCN(Cc2cccc(Oc3ccccc3)c2)C1 (stereo not drawn)	-7	-2	0	-4	1	-1
O=C(Cn1cc(C(=O)c2cccs2)c2ccccc21)NCc1ccc2c(c1)OCO2	-61	5	4	2	x	x
CCC(C)n1c(NC(=O)c2ccccc2)c(C#N)c2nc3ccccc3nc21 (stereo not drawn)	-12	76*	-10	-8	3	2
C=CCSc1nnc(-c2c[nH]c3ccccc23)n1CC	61*	0	-7	5	x	x
COc1ccc(NCc2cc3cc(OC)ccc3[nH]c2=O)cc1	-10	15	4	11	-1	-2
Cc1ccc(O)c(C(=O)c2cc(C#N)c(=O)n(-c3c(C)n(C)n(-c4ccccc4)c3=O)c2)c1	-4	79*	2	-133	8	-6
Cc1nc2ccccc2n1-c1ccccc1	-4	8	2	-8	1	-4
Cc1cccc(S(=O)(=O)c2c(N)n(Cc3ccco3)c3nc4ccccc4nc23)c1	-1	74*	-1	-7	-3	3
O=C(CN1CCN(c2ccccc2)CC1)Nc1nccs1	-6	8	4	24	12	-13
COc1ccc2oc(=N)c(C(=O)Nc3ccccc3)cc2c1	-16	-1	-6	-16	-1	-2
Cc1ccc(NC(=O)CN2C(=O)S/C(=C\c3cccn3C)C2=O)cc1	-11	9	-9	18	-6	10
C=CCOc1nc(N2CCCC2)nc(N2CCCC2)n1	-7	1	-6	10	-5	0
CC(C)(C)c1ccc(OCCNC(=O)c2ncn[nH]2)cc1	-2	-2	-1	-16	-5	6
COCCn1c(Cc2ccccc2)nnc1SCc1nc2ccccc2c(=O)[nH]1	-8	7	4	22	-25	28*
CN1CC=C2C(C#N)=C(N)C(C#N)(C#N)[C@H](c3cccc(Cl)c3)C2C1 (stereo partly drawn)	2	64*	6	-30	2	-5
Cc1ccc(S(=O)(=O)N(C)CCCC(=O)N2CCN(C=O)CC2)cc1	-12	9	-3	14	1	-2
O=C(CCCOc1ccc(Cl)cc1Cl)Nc1ccncc1	54*	12	5	-5	-5	5
O=C1CCC(=O)N1c1nc2n(n1)C(c1ccccc1)C=C(c1ccc(Br)cc1)N2 (stereo not drawn)	-4	84*[fluorescence artefact?]	0	-20	-5	4
C=CCNC(=S)NNC(=O)c1cccn(Cc2ccc(Cl)cc2Cl)c1=O	-11	-1	-3	-12	-47	49*
Cc1ccc(S(=O)(=O)Nc2ccc3nc(-c4cccn4C)[nH]c3c2)cc1	-11	4	-2	-5	4	-8
CC(C)c1nc2n[nH]c(N)c2c2c1CSC(C)(C)C2	59*	2	-8	-14	7	-4
CC(C)(C)CC(=O)NC(=S)NCCc1ccccc1	-16	-4	2	14	0	3
COn1cnnc1-c1ccccc1	-5	41*	-8	-10	2	-3
O=C(Nc1ccc2c(c1)OCCO2)C1CCN(S(=O)(=O)c2cccc3nsnc23)CC1	0	0	0	-16	3	-5
COc1ccc(C2C(=O)N(C3CCCCC3)CC(=O)N2C2CCCCC2)cc1 (stereo not drawn)	-9	9	-7	6	-24	25*
SMILES	PLK1 inh	HIV Rev-RRE inh	EphB4 antag	PLK1 PBD inh	LYP act	PTPN22 inh 2
COc1ccc(CN=Cc2[nH]c3ccc(Br)c(Cl)c3c2O)cc1	-11	125*[fluorescence artefact?]	13	-7	-1	-1
O=C(c1ccccc1)c1ccc2ccccc2n1	-10	2	-5	-21	-3	2
CCC(C)(C)NC(=O)CN(C(=O)CNS(=O)(=O)c1ccc(C)cc1)c1ccc2c(c1)OCCO2	-8	8	7	-35	8	-11
CN(C)c1ccc(/C=N/N=C2/NC(=O)/C(=C/c3ccc([N+](=O)[O-])cc3)S2)cc1	-9	35	0	-14	-23	25*
Cn1c(N)c(C#N)c2c(c1=S)CSC(C)(C)C2	8	40*	-11	17	-6	5
N#CC1=C(N)C(C#N)(C#N)C(c2ccc[nH]2)C2CCCC=C12 (stereo not drawn)	17	63*	7	-66	-8	4
CCCCC(CC)CNC(=O)c1cccs1 (stereo not drawn)	8	3	-7	-5	-2	0
CC1C(C(=O)Nc2ccccc2)CCCC1(C)C(=O)O (stereo not drawn)	-4	8	1	34	6	-9
CCc1ccc2nc(NC(=O)c3ccc4c(=O)[nH]c(CN5CCOCC5)nc4c3)sc2c1	-9	9	-2	-5	-28	28*
Cc1cc(C(=O)N/N=C/c2cccc([N+](=O)[O-])c2)c(C)o1	-5	-3	-6	-43	-2	4
O=C(CCS(=O)(=O)Cc1ccccc1)NCC1CCCO1 (stereo not drawn)	4	3	-2	-14	-5	5
O=C(N1CCOCC1)N1CCC(n2nnc3cc(F)ccc32)CC1	-4	40*	-1	14	8	-10
CC(C)c1nc2n[nH]c(N)c2c2c1CCC2	5	7	0	5	-1	1
CCN(CC)c1ccc(/C=C(/C#N)c2nc3ccccc3[nH]2)c(OC(C)C)c1	-75	136*[fluorescence artefact?]	11	-198	-4	2
CC(C)[C@H](NC(=O)NCCc1ccc(F)cc1)C(=O)O	3	7	0	-27	-1	0
N#Cc1c(N)sc2c1CCN(CCc1ccccc1)C2	-3	65*	2	-31	15	-14
Cc1cc(O)cc(O)c1-c1onc(C(F)(F)F)c1-c1cscn1	58*	5	6	15	-4	1
CCOC(=O)N1CCC(N2C(=O)c3cc(C(=O)NC4CCCCC4)ccc3C2O)CC1 (stereo not drawn)	61*	6	-1	2	x	x
CCN(CC)c1ccc(NC(=O)OC)cc1	-15	6	-1	-5	-3	6
CC(=O)Nc1cc(OC(C)=O)c2nonc2c1OC(C)=O	5	5	10	54*	11	-12
COC(=O)c1cc(C#N)c(Oc2ccc(F)cc2)nc1C	-7	6	1	17	-6	8
O=C(CSc1nnc(-c2ccc(Cl)cc2Cl)n1C1CCCCC1)N1CCCC1	-5	2	5	10	2	-1
